ChEMBL document CHEMBL1158182, “Antifungal activity of chalcones: a mechanistic study using various yeast strains” (Eur J Med Chem, 2008)

Columns and labels:
Type in all cases: functional
Saccharomyces cerevisiae [1] = assay: Antifungal activity against haploid Saccharomyces cerevisiae 1S by agar dilution method
Summary of the method: (§1)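 S. cerevisiae and K. lactis strains were tested by agar dilution on rich YPD agar at 30 °C. Compound stocks in 96% EtOH were added to the medium to give […]. Cells were suspended in water, serially diluted to 10^9–10^3 cells/ml, and plated with a metal replicator. MIC was read from growth.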

Saccharomyces cerevisiae [2] = assay: Antifungal activity against haploid Saccharomyces cerevisiae 1169 by agar dilution method; summary of the method: as §1
Saccharomyces cerevisiae [3] = assay: Antifungal activity against haploid Saccharomyces cerevisiae 2180 by agar dilution method; summary of the method: as §1
Saccharomyces cerevisiae [4] = assay: Antifungal activity against diploid Saccharomyces cerevisiae 1a by agar dilution method; summary of the method: as §1
Saccharomyces cerevisiae [5] = assay: Antifungal activity against diploid Saccharomyces cerevisiae 29a by agar dilution method; summary of the method: as §1
Saccharomyces cerevisiae [6] = assay: Antifungal activity against haploid Saccharomyces cerevisiae Sigma 1278b by agar dilution method; summary of the method: as §1
Saccharomyces cerevisiae [7] = assay: Antifungal activity against haploid Saccharomyces cerevisiae FY4 by agar dilution method; summary of the method: as §1
Saccharomyces cerevisiae [8] = assay: Antifungal activity against haploid Saccharomyces cerevisiae 10560-6B by agar dilution method; summary of the method: as §1
Saccharomyces cerevisiae [9] = assay: Antifungal activity against haploid Saccharomyces cerevisiae YSH1170 by agar dilution method; summary of the method: as §1
Saccharomyces cerevisiae [10] = assay: Antifungal activity against haploid Saccharomyces cerevisiae YSH1171 by agar dilution method; summary of the method: as §1
Ogataea angusta [11] = assay: Antifungal activity against Hansenula polymorpha WT1 with ade1 ura3 genotype by agar dilution method
Summary of the method: (§2)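 H. polymorpha strains were tested by agar dilution on rich YPD agar at 37 °C. Compound stocks in 96% EtOH were mixed into the medium to give […]. Cells were suspended in water, serially diluted to 10^9, 10^7, 10^5 and 10^3 cells/ml, and applied to the agar with a metal replicator. MIC was read from growth.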

Ogataea angusta [12] = assay: Antifungal activity against Hansenula polymorpha WT2 with ade1 met6 genotype by agar dilution method; summary of the method: as §2
Ogataea angusta [13] = assay: Antifungal activity against Hansenula polymorpha CD1 with ade1 leu2 cds1 genotype by agar dilution method; summary of the method: as §2
Ogataea angusta [14] = assay: Antifungal activity against Hansenula polymorpha CD2 with ade1 leu2 cds2 genotype by agar dilution method; summary of the method: as §2
Ogataea angusta [15] = assay: Antifungal activity against Hansenula polymorpha CD3 with ade1 leu2 cds3 genotype by agar dilution method; summary of the method: as §2
Ogataea angusta [16] = assay: Antifungal activity against Hansenula polymorpha 2a with arg1 leu2 ura3 cys1 genotype by agar dilution method; summary of the method: as §2
Ogataea angusta [17] = assay: Antifungal activity against Hansenula polymorpha 2b with arg1 ade1 leu2 genotype by agar dilution method; summary of the method: as §2
Ogataea angusta [18] = assay: Antifungal activity against Hansenula polymorpha D22 with arg1/arg1 ade1/ADE1 leu2/leu2 URA3/ura3 CYS1/cys1 genotype by agar dilution method; summary of the method: as §2
Ogataea angusta [19] = assay: Antifungal activity against Hansenula polymorpha M2 with met2 genotype by agar dilution method; summary of the method: as §2
Ogataea angusta [20] = assay: Antifungal activity against Hansenula polymorpha MC1 with met2 cys1 genotype by agar dilution method; summary of the method: as §2
Ogataea angusta [21] = assay: Antifungal activity against Hansenula polymorpha AS1 with arg1 gsh2delta genotype by agar dilution method; summary of the method: as §2
Ogataea angusta [22] = assay: Antifungal activity against Hansenula polymorpha M4 with met4 genotype by agar dilution method; summary of the method: as §2
Ogataea angusta [23] = assay: Antifungal activity against Hansenula polymorpha AU05 with ade3 ura3 genotype by agar dilution method; summary of the method: as §2
Ogataea angusta [24] = assay: Antifungal activity against Hansenula polymorpha R3 with rgh3 genotype by agar dilution method; summary of the method: as §2
Ogataea angusta [25] = assay: Antifungal activity against Hansenula polymorpha CRD2 with leu2 CDR2 genotype by agar dilution method; summary of the method: as §2
Kluyveromyces lactis [26] = assay: Antifungal activity against Kluyveromyces lactis 2-18B with MATalpha metA1 ura3 leu2 genotype by agar dilution method; summary of the method: as §1
Kluyveromyces lactis [27] = assay: Antifungal activity against Kluyveromyces lactis 1-6A with MATalpha uraA lys arg genotype by agar dilution method; summary of the method: as §1
Kluyveromyces lactis [28] = assay: Antifungal activity against Kluyveromyces lactis 2-19B with MATalpha ura lys arg genotype by agar dilution method; summary of the method: as §1

Measured: MIC

COc1cccc(/C=C/C(=O)c2ccc(Cl)cc2)c1
> 40 µg/mL: all assays above

O=C(/C=C/c1ccc(O)c(O)c1)c1ccccc1
> 40 µg/mL: all assays above

N#Cc1ccc(/C=C/C(=O)c2ccc(Cl)cc2)cc1
> 40 µg/mL: all assays above

O=C(/C=C/c1ccc([N+](=O)[O-])cc1)c1ccc(Cl)cc1
> 40 µg/mL: all assays above

COc1cc(/C=C/C(=O)c2ccc(Cl)cc2)cc(OC)c1O
> 40 µg/mL: all assays above

COc1cc(/C=C/C(=O)c2ccc(Cl)cc2)ccc1O
> 40 µg/mL: all assays above

COc1ccc(/C=C/C(=O)c2ccc(Cl)cc2)cc1O
> 40 µg/mL: all assays above
